# Assay results: ChEMBL document CHEMBL4196105, “Discovery of β-Arrestin Biased Ligands of 5-HT7R” (J Med Chem, 2018)
# The source made the active and inactive calls. The calls are words filed in the database; no cut-off is given here.
# Key:
# [1] = target: T1, 5-hydroxytryptamine receptor 7 (Homo sapiens, UniProt P34969)
# [2] = target: T1, 5-hydroxytryptamine receptor 7; test: Inverse agonist activity at human 5-HT7 receptor expressed in HEK293 cells assessed as decrease in Gs protein-mediated cAMP accumulation by luminescence-based assay; type: functional, cell-based
# In short: (§1)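 HEK293 cells transiently transfected by calcium phosphate with human 5-HT7R and GloSensor-22F cAMP biosensor. After 5-6 h recovery, loaded with GloSensor reagent in HBSS/20 mM HEPES, pH 7.4. Test compounds at 0.01 nM-100 μM final; antagonist mode uses 5-HT stimulation. Luminescence read. Data normalised to 5-HT or SB269970 (100%) and vehicle (0%). Three experiments, at least triplicate.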
# [3] = target: T1, 5-hydroxytryptamine receptor 7; test: Antagonist activity at human 5-HT7 receptor expressed in HEK293 cells assessed as inhibition of Gs protein-mediated cAMP accumulation by luminescence-based assay relative to SB269970; type: functional, cell-based
# In short: as §1
# [4] = target: 5-hydroxytryptamine receptor 2A (Homo sapiens, UniProt P28223); test: Displacement of [3H]LSD from human 5-HT2A receptor expressed in HEK cell membranes after 1.5 hrs by microbeta scintillation counting method
# Chain of 5-hydroxytryptamine receptor 2A (P28223 whole entry): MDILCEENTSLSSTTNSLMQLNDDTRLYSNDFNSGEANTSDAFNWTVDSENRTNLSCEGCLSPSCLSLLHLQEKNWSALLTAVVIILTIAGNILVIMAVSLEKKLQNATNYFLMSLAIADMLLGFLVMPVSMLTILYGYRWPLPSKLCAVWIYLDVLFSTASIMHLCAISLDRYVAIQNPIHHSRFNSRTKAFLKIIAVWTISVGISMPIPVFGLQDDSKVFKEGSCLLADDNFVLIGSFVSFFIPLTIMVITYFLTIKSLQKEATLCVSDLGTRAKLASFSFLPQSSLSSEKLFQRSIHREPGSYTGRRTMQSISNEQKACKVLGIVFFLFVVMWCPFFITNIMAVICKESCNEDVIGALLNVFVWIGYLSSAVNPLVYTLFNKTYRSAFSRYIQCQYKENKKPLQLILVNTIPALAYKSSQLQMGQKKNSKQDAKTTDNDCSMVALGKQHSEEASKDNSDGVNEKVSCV
# In short: (§2)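 Radioligand binding performed by the NIMH Psychoactive Drug Screening Program. Crude membranes from cells expressing recombinant receptor, with [3H]LSD, in 50 mM Tris-HCl, 10 mM MgCl2, 1 mM EDTA, pH 7.4. Eleven test concentrations. Incubated 1.5 h at room temperature, protected from light. Filtered onto PEI-soaked GF/B filters, then scintillation counting. IC50 converted to Ki; at least three experiments in triplicate.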
# [5] = target: 5-hydroxytryptamine receptor 2B (Homo sapiens, UniProt P41595); test: Displacement of [3H]LSD from human 5-HT2B receptor expressed in HEK cell membranes after 1.5 hrs by microbeta scintillation counting method
# Chain of 5-hydroxytryptamine receptor 2B (P41595 whole entry, the tested form may be a part): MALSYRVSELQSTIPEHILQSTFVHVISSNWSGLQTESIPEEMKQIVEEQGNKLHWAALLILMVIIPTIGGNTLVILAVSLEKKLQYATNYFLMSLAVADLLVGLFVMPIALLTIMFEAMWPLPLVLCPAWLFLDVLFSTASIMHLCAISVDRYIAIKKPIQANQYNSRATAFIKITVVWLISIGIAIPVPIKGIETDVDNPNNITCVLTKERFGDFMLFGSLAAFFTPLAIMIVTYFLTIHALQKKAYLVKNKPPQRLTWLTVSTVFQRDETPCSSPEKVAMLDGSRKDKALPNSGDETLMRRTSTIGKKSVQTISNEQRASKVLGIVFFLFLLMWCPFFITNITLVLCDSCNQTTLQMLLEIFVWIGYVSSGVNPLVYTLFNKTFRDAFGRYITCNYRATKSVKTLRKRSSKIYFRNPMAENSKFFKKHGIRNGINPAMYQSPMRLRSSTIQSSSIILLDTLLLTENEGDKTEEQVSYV
# [6] = target: T1, 5-hydroxytryptamine receptor 7; test: Antagonist activity at tTA containing TCS cleavage site-fused 5-HT7 receptor (unknown origin) expressed in tTA-dependent luciferase reporter/TEV-fused beta-arrestin2 expressing HTLA cells assessed as inhibition of 5-HT-induced beta-arrestin2 recruitment after 22 hrs by Tango assay; type: functional, cell-based
# [7] = target: T2, 5-hydroxytryptamine receptor 3A (Homo sapiens, UniProt P46098); test: Displacement of [3H]LSD from human 5-HT3 receptor expressed in HEK cell membranes after 1.5 hrs by microbeta scintillation counting method
# T2 sequence (P46098 whole entry): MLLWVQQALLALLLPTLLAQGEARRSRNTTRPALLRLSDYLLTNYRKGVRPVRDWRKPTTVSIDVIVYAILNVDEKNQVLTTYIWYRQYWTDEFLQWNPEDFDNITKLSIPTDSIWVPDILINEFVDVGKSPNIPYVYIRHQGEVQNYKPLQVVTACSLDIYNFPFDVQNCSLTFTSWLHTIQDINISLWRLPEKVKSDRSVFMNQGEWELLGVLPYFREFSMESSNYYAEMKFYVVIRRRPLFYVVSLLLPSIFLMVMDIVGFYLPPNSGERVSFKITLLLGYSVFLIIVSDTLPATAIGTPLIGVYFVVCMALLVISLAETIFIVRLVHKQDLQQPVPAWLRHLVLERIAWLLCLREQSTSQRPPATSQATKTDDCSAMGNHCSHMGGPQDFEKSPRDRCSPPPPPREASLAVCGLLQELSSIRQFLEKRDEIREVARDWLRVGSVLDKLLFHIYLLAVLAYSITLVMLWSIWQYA
# In short: as §2
# [8] = target: 5-hydroxytryptamine receptor 4 (Homo sapiens, UniProt Q13639); test: Displacement of [3H]LSD from human 5-HT4 receptor expressed in HEK cell membranes after 1.5 hrs by microbeta scintillation counting method
# Chain of 5-hydroxytryptamine receptor 4 (Q13639 whole entry): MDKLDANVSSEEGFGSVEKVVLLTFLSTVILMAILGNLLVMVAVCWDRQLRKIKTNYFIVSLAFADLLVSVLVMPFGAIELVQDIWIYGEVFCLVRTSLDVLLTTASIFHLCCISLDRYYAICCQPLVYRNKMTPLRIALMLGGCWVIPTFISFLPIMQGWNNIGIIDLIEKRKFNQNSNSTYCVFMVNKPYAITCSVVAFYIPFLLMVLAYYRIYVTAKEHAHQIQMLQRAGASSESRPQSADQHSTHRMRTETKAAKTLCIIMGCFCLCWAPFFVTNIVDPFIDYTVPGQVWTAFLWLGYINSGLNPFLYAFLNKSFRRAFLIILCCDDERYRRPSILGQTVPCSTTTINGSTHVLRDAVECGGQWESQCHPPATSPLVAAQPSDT
# In short: as §2
# [9] = organism: Homo sapiens; test: Selectivity index, ratio of Ki for human 5-HT2A receptor to Ki for human 5-HT7 receptor
# In short: (§3)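 Selectivity index taken as Ki at the other 5-HT receptor subtype divided by Ki at 5-HT7R, each from [3H]LSD membrane binding run by the NIMH PDSP. Ki values are means of at least three experiments in triplicate.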
# [10] = target: T1, 5-hydroxytryptamine receptor 7; test: Agonist activity at tTA containing TCS cleavage site-fused 5-HT7 receptor (unknown origin) expressed in tTA-dependent luciferase reporter/TEV-fused beta-arrestin2 expressing HTLA cells assessed as induction of beta-arrestin2 recruitment after 22 hrs by Tango assay relative to 5-HT; type: functional, cell-based
# In short: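 HTLA cells (HEK293 stably expressing tTA-dependent luciferase reporter and β-arrestin2-TEV) transiently transfected with 5-HT7R-TCS-tTA. Plated in 1% dialysed FBS medium for 6 h, then given test compounds at 0.01 nM-100 μM final, about 22 h. Antagonist mode adds 1 μM 5-HT. BrightGlo luminescence read. Normalised to 5-HT (100%) and vehicle (0%). Three experiments, at least triplicate.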
# [11] = organism: Homo sapiens; test: Selectivity index, ratio of Ki for human 5-HT2C receptor to Ki for human 5-HT7 receptor
# In short: as §3
# [12] = organism: Homo sapiens; test: Selectivity index, ratio of Ki for human 5-HT6 receptor to Ki for human 5-HT7 receptor
# In short: as §3
# [13] = target: 5-hydroxytryptamine receptor 1D (Homo sapiens, UniProt P28221); test: Displacement of [3H]LSD from human 5-HT1D receptor expressed in HEK cell membranes after 1.5 hrs by microbeta scintillation counting method
# Chain of 5-hydroxytryptamine receptor 1D (P28221 whole entry): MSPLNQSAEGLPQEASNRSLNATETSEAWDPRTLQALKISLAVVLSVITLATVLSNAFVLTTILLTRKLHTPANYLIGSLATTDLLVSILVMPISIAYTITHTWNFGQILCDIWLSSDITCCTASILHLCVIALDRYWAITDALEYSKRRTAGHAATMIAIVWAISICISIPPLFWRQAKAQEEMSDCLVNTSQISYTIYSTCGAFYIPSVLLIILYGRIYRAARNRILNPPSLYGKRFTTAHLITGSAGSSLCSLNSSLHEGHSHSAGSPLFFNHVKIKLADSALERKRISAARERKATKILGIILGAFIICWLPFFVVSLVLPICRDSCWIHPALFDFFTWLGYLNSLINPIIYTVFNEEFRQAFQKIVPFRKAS
# In short: as §2
# [14] = target: T1, 5-hydroxytryptamine receptor 7; remark: listed apart in the source
# [15] = target: 5-hydroxytryptamine receptor 1E (Homo sapiens, UniProt P28566); test: Displacement of [3H]LSD from human 5-HT1E receptor expressed in HEK cell membranes after 1.5 hrs by microbeta scintillation counting method
# Chain of 5-hydroxytryptamine receptor 1E (P28566 whole entry): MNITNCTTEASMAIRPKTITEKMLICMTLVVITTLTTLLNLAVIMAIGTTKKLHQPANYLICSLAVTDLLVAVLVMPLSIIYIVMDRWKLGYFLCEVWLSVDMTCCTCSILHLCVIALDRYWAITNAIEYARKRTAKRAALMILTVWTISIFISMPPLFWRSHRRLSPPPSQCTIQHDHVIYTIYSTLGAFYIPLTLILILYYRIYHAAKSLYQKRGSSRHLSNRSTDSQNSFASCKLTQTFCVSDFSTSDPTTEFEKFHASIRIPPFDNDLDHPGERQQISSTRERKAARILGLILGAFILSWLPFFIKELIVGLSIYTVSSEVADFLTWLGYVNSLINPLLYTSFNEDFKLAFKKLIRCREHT
# In short: as §2
# [16] = target: 5-hydroxytryptamine receptor 6 (Homo sapiens, UniProt P50406); test: Displacement of [3H]LSD from human 5-HT6 receptor expressed in HEK cell membranes after 1.5 hrs by microbeta scintillation counting method
# Chain of 5-hydroxytryptamine receptor 6 (P50406 whole entry): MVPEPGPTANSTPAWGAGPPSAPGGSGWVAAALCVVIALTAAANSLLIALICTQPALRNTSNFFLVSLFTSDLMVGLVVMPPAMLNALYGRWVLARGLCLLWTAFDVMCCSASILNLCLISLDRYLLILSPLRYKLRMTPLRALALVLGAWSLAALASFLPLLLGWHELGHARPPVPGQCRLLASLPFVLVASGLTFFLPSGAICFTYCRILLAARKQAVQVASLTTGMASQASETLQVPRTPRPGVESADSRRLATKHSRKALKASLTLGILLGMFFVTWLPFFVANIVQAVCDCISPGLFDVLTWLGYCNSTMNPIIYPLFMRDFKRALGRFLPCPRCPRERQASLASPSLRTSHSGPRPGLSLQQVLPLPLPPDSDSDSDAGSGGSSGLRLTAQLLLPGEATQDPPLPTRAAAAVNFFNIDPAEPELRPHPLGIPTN
# In short: as §2
# [17] = target: T3, 5-hydroxytryptamine receptor 1A (Homo sapiens, UniProt P08908); test: Displacement of [3H]LSD from human 5-HT1A receptor expressed in HEK cell membranes after 1.5 hrs by microbeta scintillation counting method
# T3 sequence (P08908 whole entry): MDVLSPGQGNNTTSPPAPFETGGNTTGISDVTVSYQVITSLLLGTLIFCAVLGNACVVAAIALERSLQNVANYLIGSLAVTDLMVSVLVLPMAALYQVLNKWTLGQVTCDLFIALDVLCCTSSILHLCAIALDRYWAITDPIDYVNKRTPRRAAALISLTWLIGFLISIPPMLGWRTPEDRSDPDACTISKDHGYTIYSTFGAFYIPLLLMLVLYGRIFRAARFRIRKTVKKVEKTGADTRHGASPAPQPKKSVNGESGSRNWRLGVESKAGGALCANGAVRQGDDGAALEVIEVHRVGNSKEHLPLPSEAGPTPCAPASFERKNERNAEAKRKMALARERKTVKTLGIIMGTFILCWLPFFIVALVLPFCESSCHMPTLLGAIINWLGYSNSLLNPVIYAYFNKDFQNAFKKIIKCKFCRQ
# In short: as §2
# [18] = target: T4, 5-hydroxytryptamine receptor 2C (Homo sapiens, UniProt P28335); test: Displacement of [3H]LSD from human 5-HT2C receptor expressed in HEK cell membranes after 1.5 hrs by microbeta scintillation counting method
# T4 sequence (P28335 whole entry): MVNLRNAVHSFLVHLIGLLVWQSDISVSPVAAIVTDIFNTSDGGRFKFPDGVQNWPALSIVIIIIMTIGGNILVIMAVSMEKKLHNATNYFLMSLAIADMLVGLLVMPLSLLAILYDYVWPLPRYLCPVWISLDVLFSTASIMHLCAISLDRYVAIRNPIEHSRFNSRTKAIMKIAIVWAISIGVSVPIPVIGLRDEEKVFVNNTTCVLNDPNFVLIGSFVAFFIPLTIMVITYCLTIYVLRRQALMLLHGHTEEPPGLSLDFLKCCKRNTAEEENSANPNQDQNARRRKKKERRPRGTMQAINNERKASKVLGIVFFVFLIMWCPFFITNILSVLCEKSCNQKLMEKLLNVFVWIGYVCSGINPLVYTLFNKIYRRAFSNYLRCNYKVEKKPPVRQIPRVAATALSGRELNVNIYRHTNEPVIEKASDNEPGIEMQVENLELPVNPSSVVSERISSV
# In short: as §2
# [19] = organism: Homo sapiens; test: Selectivity index, ratio of Ki for human 5-HT2B receptor to Ki for human 5-HT7 receptor
# In short: as §3
# [20] = target: 5-hydroxytryptamine receptor 5A (Homo sapiens, UniProt P47898); test: Displacement of [3H]LSD from human 5-HT5A receptor expressed in HEK cell membranes after 1.5 hrs by microbeta scintillation counting method
# Chain of 5-hydroxytryptamine receptor 5A (P47898 whole entry): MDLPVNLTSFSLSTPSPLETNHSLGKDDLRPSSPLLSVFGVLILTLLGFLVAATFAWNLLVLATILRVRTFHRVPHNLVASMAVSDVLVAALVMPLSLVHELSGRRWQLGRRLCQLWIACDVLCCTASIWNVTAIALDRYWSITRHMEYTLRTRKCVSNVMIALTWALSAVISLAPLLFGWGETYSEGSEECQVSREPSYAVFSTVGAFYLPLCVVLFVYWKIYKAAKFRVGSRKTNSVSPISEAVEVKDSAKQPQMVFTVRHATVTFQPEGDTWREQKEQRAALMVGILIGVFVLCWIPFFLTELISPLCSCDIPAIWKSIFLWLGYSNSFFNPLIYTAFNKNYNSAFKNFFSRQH
# In short: as §2
# [21] = target: 5-hydroxytryptamine receptor 1B (Homo sapiens, UniProt P28222); test: Displacement of [3H]LSD from human 5-HT1B receptor expressed in HEK cell membranes after 1.5 hrs by microbeta scintillation counting method
# Chain of 5-hydroxytryptamine receptor 1B (P28222 whole entry): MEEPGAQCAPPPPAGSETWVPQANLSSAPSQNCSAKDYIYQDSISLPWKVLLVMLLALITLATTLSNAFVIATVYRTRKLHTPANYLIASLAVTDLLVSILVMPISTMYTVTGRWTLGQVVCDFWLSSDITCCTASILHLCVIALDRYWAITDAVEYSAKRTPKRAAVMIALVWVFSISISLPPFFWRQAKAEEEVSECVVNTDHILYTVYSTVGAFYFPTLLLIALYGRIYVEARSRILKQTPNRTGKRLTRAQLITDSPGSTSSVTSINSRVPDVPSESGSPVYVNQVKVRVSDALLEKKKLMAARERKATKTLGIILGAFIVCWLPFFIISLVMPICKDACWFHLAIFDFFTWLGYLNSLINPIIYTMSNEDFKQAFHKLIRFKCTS
# In short: as §2
# [22] = organism: Homo sapiens; test: Selectivity index, ratio of Ki for human 5-HT3 receptor to Ki for human 5-HT7 receptor
# In short: as §3
# [23] = target: T1, 5-hydroxytryptamine receptor 7; test: Displacement of [3H]LSD from human 5-HT7 receptor expressed in HEK cell membranes after 1.5 hrs by microbeta scintillation counting method
# [24] = target: T1, 5-hydroxytryptamine receptor 7; test: Displacement of [3H]LSD from human 5-HT7 receptor expressed in HEK cell membranes at 10 uM after 1.5 hrs by microbeta scintillation counting method
# In short: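 [3H]LSD binding to recombinant 5-HT7R membranes in Tris-HCl/MgCl2/EDTA buffer, pH 7.4, 1.5 h at room temperature, filtration and scintillation counting. Percent inhibition at a single 10 μM test concentration.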
# [25] = test system: Mus musculus; test: Sleep promoting activity in C57B1/6J mouse assessed as decrease in total rapid eye movement sleep time at 30 mg/kg, ip measured over 8 hrs by electroencephalogram method; type: functional; set-up: scale not given: the % may be the effect or the level left
# In short: (§4)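 Adult male C57Bl/6J mice, 10 weeks old, with parietal EEG screw electrodes implanted under ketamine. EEG and EMG recorded for 8 h from 9 AM, starting one day before dosing as baseline. On test day, 30 mg/kg i.p. at the start of the light phase, with EEG/EMG recorded for 8 h and scored in 2-h bins. n = 6-9 per group; mean ± SEM versus vehicle.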
# [26] = test system: Mus musculus; test: Sleep promoting activity in C57B1/6J mouse assessed as duration of total non-rapid eye movement sleep time at 30 mg/kg, ip measured over 8 hrs by electroencephalogram method (reference value: 252 +/- 22.7 mins); type: functional
# In short: as §4
# [27] = organism: Homo sapiens; test: Selectivity index, ratio of Ki for human 5-HT5A receptor to Ki for human 5-HT7 receptor
# In short: as §3
# [28] = organism: Homo sapiens; test: Selectivity index, ratio of Ki for human 5-HT1D receptor to Ki for human 5-HT7 receptor
# In short: as §3
# [29] = organism: Homo sapiens; test: Selectivity index, ratio of Ki for human 5-HT1E receptor to Ki for human 5-HT7 receptor
# In short: as §3
# T1 sequence (P34969 whole entry): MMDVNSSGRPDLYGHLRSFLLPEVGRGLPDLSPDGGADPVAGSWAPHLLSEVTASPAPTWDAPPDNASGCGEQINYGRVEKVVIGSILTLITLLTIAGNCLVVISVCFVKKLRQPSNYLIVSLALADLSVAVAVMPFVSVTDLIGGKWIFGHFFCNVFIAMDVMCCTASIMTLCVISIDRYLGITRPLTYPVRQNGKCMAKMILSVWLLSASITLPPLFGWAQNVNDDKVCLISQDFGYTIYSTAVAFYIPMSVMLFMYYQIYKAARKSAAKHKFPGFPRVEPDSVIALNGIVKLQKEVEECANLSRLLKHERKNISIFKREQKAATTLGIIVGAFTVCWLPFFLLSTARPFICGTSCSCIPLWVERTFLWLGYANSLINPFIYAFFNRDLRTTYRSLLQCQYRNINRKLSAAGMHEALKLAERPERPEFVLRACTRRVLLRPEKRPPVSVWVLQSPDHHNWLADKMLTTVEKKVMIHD
Structure (SMILES),IC50 [1] [nM],Activity [2],Imax [3] [%],Ki [4] [nM],Ki [5] [nM],inhibition [6],Ki [7] [nM],Ki [8] [nM],Ratio Ki [9],Emax [10] [%],Ratio Ki [11],Ki [13] [nM],EC50 [14] [nM],Ki [15] [nM],Ki [16] [nM],Ki [17] [nM],Ki [18] [nM],Ratio Ki [19],Ki [20] [nM],Ki [21] [nM],also measured
Clc1ccc(-c2noc3c2CCNCC3)cc1,3970,Active,94.9,399,247,inactive,303,> 10000,5.7,47.1,15.7,> 10000,113,> 10000,360,> 10000,1100,3.5,> 10000,> 10000,Ratio Ki [12]: 5.1; Ratio Ki [22]: 4.3
Cc1ccccc1-c1noc2c1CCNCC2,–,–,–,–,–,–,–,–,–,–,–,–,–,–,–,–,–,–,–,–,Ki [23]: > 10000 nM; inhibition [24]: < 50%
CC1CCN(CC[C@H]2CCCN2S(=O)(=O)c2cccc(O)c2)CC1,–,Active,–,–,–,–,–,–,–,< 20,–,–,–,–,–,–,–,–,–,–,Activity [25]: 37.1%; Time [26]: 252 min
Fc1ccc(-c2noc3c2CCNCC3)cc1,2460,Active,98,471,505,inactive,703,> 10000,8.9,38.2,14.8,> 10000,135,> 10000,> 10000,> 10000,785,9.5,1230,> 10000,Ratio Ki [27]: 23.2; Ratio Ki [22]: 13.3
Cc1ccc(-c2n[nH]c3c2CCNCC3)cc1,2560,Active,97.4,159,106,inactive,> 10000,> 10000,3.4,50.9,6.3,165,165,890,109,> 10000,296,2.3,> 10000,> 10000,Ratio Ki [28]: 3.5; Ratio Ki [12]: 2.3; Ratio Ki [29]: 18.9
